Assay results collected from several papers.
Each line is one published result; the experiments were not run side by side.
Observed: cell growth or viability

For `CC(C)(C)c1cnc(CSc2cnc(NC(=O)C3CCN(C(=O)COCCOCCSc4cccc5c4C(=O)N(C4CCC(=O)NC4=O)C5=O)CC3)s2)o1` (stereo not shown), the viability was 94.2% (HH; CCK-8; 0.2 µM).
The viability of `S=C(Nc1ccccc1)Nc1ccc(Oc2nnc(-c3ccc(Cl)cc3)c3ccccc23)cc1` is reported as 18% (HepG2; MTT; 2.5 µM; 24 h).
The viability of `CC(C)(C)c1cnc(CSc2cnc(NC(=O)C3CCN(CCCCCSc4cccc5c4CN(C4CCC(=O)NC4=O)C5=O)CC3)s2)o1` (stereo not shown) is reported as 0% (HH; CCK-8; 0.5 µM).
With `CCOC(=O)c1nn(-c2cccc(Cl)c2)/c(=N/N=C(\C)c2ccc(NC(=O)c3ccc(Cl)cc3)cc2)s1` the viability was 2.86% (HepG2; MTT; 2.5 µM).
`CC(C)(C)c1cnc(CSc2cnc(NC(=O)C3CCN(CCCCSc4cccc5c4C(=O)N(C4CCC(=O)NC4=O)C5=O)CC3)s2)o1` (stereo not shown) has a viability of 1.85% (HH; CCK-8; 0.2 µM).
With `O=C(C=Cc1ccccc1)Nc1ccc(Oc2nnc(-c3ccc(Cl)cc3)c3ccccc23)cc1` the viability was 2.63% (HepG2; MTT; 10 µM; 24 h).
`CC(=O)c1nn(-c2ccccc2Cl)/c(=N/N=C(\C)c2ccc(NC(=O)c3ccccc3)cc2)s1` has a viability of 6.13% (HepG2; MTT; 10 µM).
The viability of `CC(C)(C)c1cnc(CSc2cnc(NC(=O)C3CCN(CCCCCCCCSc4cccc5c4C(=O)N(C4CCC(=O)NC4=O)C5=O)CC3)s2)o1` (stereo not shown) is reported as 99.5% (HH; CCK-8; 1 nM).
For `CC(=NNC(=O)COc1ccc2c(C)c(Cc3ccccc3)c(=O)oc2c1C)c1ccc(Br)cc1`, the viability was 58% (HepG2; MTT; 0.4 µg/mL).
With `CC(=NNC(=O)c1ccncc1)c1ccc(Nc2nnc(-c3ccc(Cl)cc3)c3ccccc23)cc1` the viability was 5.31% (HepG2; MTT; 1.25 µM; 24 h).
`CCOC(=O)c1nn(-c2cccc(Cl)c2)/c(=N/N=C(\C)c2ccc(NC(=O)c3ccccc3)cc2)s1` gave a viability of 81.9% (HepG2; MTT; 78 nM).
The viability of `CC(C)(C)c1cnc(CSc2cnc(NC(=O)C3CCN(C(=O)CCCSc4cccc5c4C(=O)N(C4CCC(=O)NC4=O)C5=O)CC3)s2)o1` (stereo not shown) is reported as 99.7% (HH; CCK-8; 10 nM).
For `CC(=NNC(=O)c1ccc(N)cc1)c1ccc(Nc2nnc(-c3ccc(Cl)cc3)c3ccccc23)cc1`, the viability was 91.5% (HepG2; MTT; 0.625 µM; 24 h).
`CC(=O)c1nn(-c2ccc(C)cc2)/c(=N/N=C(\C)c2ccc(NC(=O)c3ccccc3)cc2)s1` gave a viability of 73.6% (HepG2; MTT; 78 nM).
`O=C(Nc1ccc(Oc2nnc(-c3ccc(Cl)cc3)c3ccccc23)cc1)c1cccc([N+](=O)[O-])c1` has a viability of 6.17% (HepG2; MTT; 10 µM; 24 h).
For `CC(=O)Nc1ccc(/C(C)=N/N=c2\sc(C(C)=O)nn2-c2ccc(C)cc2)cc1`, the viability was 99.8% (HepG2; MTT; 0.625 µM).
